# Data reported in ChEMBL document CHEMBL1124772, “Synthesis and anticonvulsant activity of 1-phenylcyclohexylamine analogues” (J Med Chem, 1990).
# Experiments:
# Mus musculus [1] = assay: Evaluated for anticonvulsant activity (ED50) by maximal electroshock (MES) seizure test in mouse by intraperitoneal administration.; format: functional
# Method in brief: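 Protection means no tonic-extensor component. Five to 10 doses, eight mice per dose; ED50 with 95% confidence limits by log-probit analysis. Compounds given as HCl salts, one as a methiodide.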
# Mus musculus [2] = assay: Evaluated for anticonvulsant activity (TD50) by motor toxicity assay in mouse by intraperitoneal administration.; format: functional; settings: ip
# Method in brief: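 Male Swiss mice (25–30 g), ip in 0.9% NaCl carrier. Five to 10 doses, eight mice per dose; TD50 with 95% confidence limits by log-probit analysis. Compounds given as HCl salts, one as a methiodide.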
# Glutamate NMDA receptor = assay: Evaluated in vitro binding affinity against PCP receptor using [3H]TCP as radioligand in rat brain membranes; format: cell membranes
# Mus musculus [3] = species: Mus musculus; assay: TI value is the ratio between TD50 and ED50; format: functional
# Method in brief: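 Ratio TD50/MES ED50. Both values from ip dosing in male Swiss mice (25–30 g), 0.9% NaCl carrier. Five to 10 doses, eight mice per dose; each value by log-probit analysis.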
# Mus musculus [4] = assay: Evaluated for anticonvulsant activity (TD50) by motor toxicity assay in mouse by intraperitoneal administration; range is 40.6-54.8; format: functional; settings: ip
SMILES,MES ED50 (Mus musculus [1]),TD50 (Mus musculus [2]),Ki (Glutamate NMDA receptor),TI (Mus musculus [3]),TD50 (Mus musculus [4])
C[N+](C)(C)C1(c2ccccc2)CCCCC1.[I-],>64 mg/kg,> 64 mg/kg,14.3 µM,–,–
Cl.NC1(c2cccc(C(F)(F)F)c2)CCCCC1,24.31 mg/kg,16 mg/kg,8.4 µM,0.66,–
Cl.NC1(c2cc3ccccc3c3ccccc23)CCCCC1,16.02 mg/kg,20.6 mg/kg,27.5 µM,1.28,–
Cl.NC1(c2c(F)c(F)c(F)c(F)c2F)CCCCC1,33.81 mg/kg,37.9 mg/kg,10 µM,1.21,–
CCCCC1(N)CCCCC1.Cl,>40.6 mg/kg,–,–,–,40.6 mg/kg
CSc1cccc(C2(N)CCCCC2)c1.Cl,32.88 mg/kg,63.7 mg/kg,2.42 µM,1.94,–
COc1cccc(C2(N)CCCCC2)c1.Cl,14.78 mg/kg,21.4 mg/kg,0.563 µM,1.45,–
CSc1ccc(C2(N)CCCCC2)cc1.Cl,40.8 mg/kg,77.1 mg/kg,43 µM,1.89,–
Cc1cccc(C2(N)CCCCC2)c1.Cl,19.11 mg/kg,26.2 mg/kg,0.592 µM,1.37,–
Cl.NCC1(c2ccccc2)CCCCC1,27.7 mg/kg,51.9 mg/kg,5.1 µM,1.87,–
COc1ccccc1C1(N)CCCCC1.Cl,11.11 mg/kg,31.6 mg/kg,0.85 µM,2.84,–
CSc1ccccc1C1(N)CCCCC1.Cl,26.18 mg/kg,29.3 mg/kg,0.82 µM,1.12,–
C[C@@H]1CCC[C@@](N)(c2ccccc2)C1.Cl,8.04 mg/kg,15.9 mg/kg,8 µM,1.98,–
C[C@H]1CC[C@@](N)(c2ccccc2)CC1.Cl,33.75 mg/kg,69.3 mg/kg,8.4 µM,2.05,–
C[C@H]1CCC[C@@](N)(c2ccccc2)C1.Cl,8.01 mg/kg,24.3 mg/kg,1.64 µM,3.04,–
Cl.NC1(c2ccc3ccccc3c2)CCCCC1,16.91 mg/kg,30.9 mg/kg,34 µM,1.82,–
Cl.NC1(c2cccc(OCc3ccccc3)c2)CCCCC1,29.41 mg/kg,67 mg/kg,10.6 µM,2.28,–
CCC(N)(CC)c1ccccc1.Cl,31.23 mg/kg,42.1 mg/kg,6 µM,1.35,–
COc1ccc(C2(N)CCCCC2)cc1.Cl,32.67 mg/kg,77.9 mg/kg,121 µM,2.39,–
Cl.NC1(c2ccccc2F)CCCCC1,22.93 mg/kg,61.2 mg/kg,10.7 µM,2.67,–

SMILES,MES ED50 (Mus musculus [1]),TD50 (Mus musculus [2]),Ki (Glutamate NMDA receptor),TI (Mus musculus [3]),TD50 (Mus musculus [4])
CN(C)C1(c2ccccc2)CCCCC1.Cl,4.86 mg/kg,11.3 mg/kg,0.722 µM,2.32,–
Cl.NC1(c2ccc(F)cc2)CCCCC1,26.18 mg/kg,23.4 mg/kg,0.923 µM,0.9,–
Cc1ccccc1C1(N)CCCCC1.Cl,4.93 mg/kg,7.19 mg/kg,7.8 µM,1.46,–
Cl.NC1(c2ccccc2)CCCCC1,7.04 mg/kg,16.3 mg/kg,0.527 µM,2.31,–
C[C@@H]1CCC[C@](N)(c2ccccc2)C1.Cl,20.86 mg/kg,56.1 mg/kg,1.2 µM,2.69,–
Cc1ccc(C2(N)CCCCC2)cc1.Cl,>74 mg/kg,> 74 mg/kg,7.3 µM,–,–
C[C@H]1CCC[C@](N)(c2ccccc2)C1.Cl,26.38 mg/kg,54.8 mg/kg,0.502 µM,–,–
Cl.NC1(c2ccccc2)CCCC1,18.52 mg/kg,64.6 mg/kg,10.5 µM,3.49,–
Cl.NC1(c2ccccc2C(F)(F)F)CCCCC1,30.36 mg/kg,39.2 mg/kg,12.4 µM,1.29,–
Cl.NC1(c2cccc(F)c2)CCCCC1,9.36 mg/kg,20.2 mg/kg,0.675 µM,2.15,–
Cl.NC1(c2cccs2)CCCCC1,10.5 mg/kg,4.99 mg/kg,0.145 µM,0.47,–
C[C@H]1CC[C@](N)(c2ccccc2)CC1.Cl,13.53 mg/kg,46.6 mg/kg,1.1 µM,3.44,–
Cl.NC1(c2cccc(O)c2)CCCCC1,35.25 mg/kg,42.7 mg/kg,0.222 µM,1.21,–
Cl.NC1(c2ccc(-c3ccccc3)cc2)CCCCC1,18.81 mg/kg,26.7 mg/kg,86 µM,1.42,–
CNC1(c2ccccc2)CCCCC1.Cl,4.62 mg/kg,1.56 mg/kg,0.347 µM,0.34,–
Cl.NC1(Cc2ccccc2)CCCCC1,34.52 mg/kg,67.2 mg/kg,16 µM,1.95,–
Cl.NC1(c2ccccc2)CCCCCC1,19.73 mg/kg,43 mg/kg,2.6 µM,2.18,–
C[C@@H]1CCCC[C@]1(N)c1ccccc1.Cl (racemic),16.87 mg/kg,34.6 mg/kg,1.6 µM,2.05,–
C[C@H]1CCCC[C@]1(N)c1ccccc1.Cl (racemic),8.01 mg/kg,5.92 mg/kg,2 µM,0.74,–
c1ccc(C2(N3CCCCC3)CCCCC2)cc1 [PHENCYCLIDINE],3.1 mg/kg,2.9 mg/kg,0.06 µM,0.93,–
